Reference: ChEMBL document CHEMBL3875204, “Structure-guided development of covalent TAK1 inhibitors” (Bioorg Med Chem, 2017)
Calls of active or inactive are those of the source. The calls are words filed in the database; no cut-off is given here.

Experiments:
[1] = Half life in mouse liver microsomes by LC-MS/MS analysis; type: ADME
[2] = biological target: Mitogen-activated protein kinase 1 (Homo sapiens, UniProt P28482); assay: Inhibition of full length recombinant human GST-tagged ERK2 expressed in Escherichia coli using Ser/Thr 03 as substrate after 1 hr by Z'-Lyte assay
Chain of Mitogen-activated protein kinase 1 (P28482 whole entry): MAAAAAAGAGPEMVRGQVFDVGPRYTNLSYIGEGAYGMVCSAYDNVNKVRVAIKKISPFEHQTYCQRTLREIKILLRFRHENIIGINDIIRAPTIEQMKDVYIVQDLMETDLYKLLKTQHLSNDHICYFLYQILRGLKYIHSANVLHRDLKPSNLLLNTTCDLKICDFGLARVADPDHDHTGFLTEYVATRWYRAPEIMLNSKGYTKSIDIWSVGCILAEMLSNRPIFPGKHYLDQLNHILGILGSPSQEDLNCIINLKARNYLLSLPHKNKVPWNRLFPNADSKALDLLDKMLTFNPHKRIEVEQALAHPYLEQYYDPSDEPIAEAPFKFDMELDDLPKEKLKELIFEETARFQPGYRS
How it was run: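 Z'-Lyte FRET activity assay run per the supplier's protocol, with ATP near the kinase's Km.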

[3] = biological target: Dual specificity mitogen-activated protein kinase kinase 1 (Homo sapiens, UniProt Q02750); assay: Inhibition of full length recombinant human His-tagged MEK1 expressed in baculovirus expression system after 1 hr by TR-FRET based LanthaScreen assay
Chain of Dual specificity mitogen-activated protein kinase kinase 1 (Q02750 whole entry, the tested form may be a part): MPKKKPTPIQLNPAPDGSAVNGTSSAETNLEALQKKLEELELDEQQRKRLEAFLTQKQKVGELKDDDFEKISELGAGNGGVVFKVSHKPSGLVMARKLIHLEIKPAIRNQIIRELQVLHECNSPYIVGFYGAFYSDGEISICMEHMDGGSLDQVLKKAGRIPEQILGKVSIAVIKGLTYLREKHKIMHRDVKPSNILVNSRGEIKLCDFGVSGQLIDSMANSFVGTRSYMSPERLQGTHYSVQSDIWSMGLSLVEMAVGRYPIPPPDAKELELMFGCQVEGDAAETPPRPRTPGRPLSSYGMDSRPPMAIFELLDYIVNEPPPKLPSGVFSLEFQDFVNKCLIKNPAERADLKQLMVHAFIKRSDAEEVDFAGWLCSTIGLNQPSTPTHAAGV

[4] = biological target: T1, Mitogen-activated protein kinase kinase kinase 7 (Homo sapiens, UniProt O43318); assay: Time-dependent inhibition of TAB1 fused TAK1 (unknown origin) using FAM-LRRKtide as substrate by mobility shift assay
T1 sequence (O43318 whole entry): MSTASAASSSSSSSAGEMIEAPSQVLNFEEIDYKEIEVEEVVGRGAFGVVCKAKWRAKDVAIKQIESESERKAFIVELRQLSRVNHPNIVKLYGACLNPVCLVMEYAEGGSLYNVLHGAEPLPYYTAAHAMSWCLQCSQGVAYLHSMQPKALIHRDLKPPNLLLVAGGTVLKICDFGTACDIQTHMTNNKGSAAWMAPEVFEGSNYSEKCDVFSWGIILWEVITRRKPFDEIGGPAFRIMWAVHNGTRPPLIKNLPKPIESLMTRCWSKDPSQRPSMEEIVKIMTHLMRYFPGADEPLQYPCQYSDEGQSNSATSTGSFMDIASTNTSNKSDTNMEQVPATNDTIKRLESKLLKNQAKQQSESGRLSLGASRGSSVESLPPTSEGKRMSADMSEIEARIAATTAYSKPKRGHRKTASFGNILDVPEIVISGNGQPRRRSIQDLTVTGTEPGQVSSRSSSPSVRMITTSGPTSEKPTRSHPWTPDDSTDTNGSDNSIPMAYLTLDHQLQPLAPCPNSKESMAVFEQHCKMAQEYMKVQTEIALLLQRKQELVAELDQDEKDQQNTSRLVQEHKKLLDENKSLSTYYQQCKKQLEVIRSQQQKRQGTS

[5] = biological target: T2, Mitogen-activated protein kinase kinase kinase 7 (Homo sapiens) (UniProt O43318)
T2 sequence (whole entry): T1 sequence (O43318 whole entry)

[6] = biological target: T1, Mitogen-activated protein kinase kinase kinase 7; assay: Inhibition of full length recombinant human GST-tagged TAK1 expressed in baculovirus expression system after 1 hr by TR-FRET based LanthaScreen assay
[7] = biological target: T2, Mitogen-activated protein kinase kinase kinase 7 (Homo sapiens); conditions: 10 uM
[8] = biological target: Protein-tyrosine kinase 2-beta (Homo sapiens) (UniProt Q14289); assay: Inhibition of full length human PYK2 (M1 to E967 residues) expressed in bacterial expression system at 1 uM by KINOMEScan assay
Chain of Protein-tyrosine kinase 2-beta (Homo sapiens) (Q14289 whole entry, looked up, the tested form may be a part): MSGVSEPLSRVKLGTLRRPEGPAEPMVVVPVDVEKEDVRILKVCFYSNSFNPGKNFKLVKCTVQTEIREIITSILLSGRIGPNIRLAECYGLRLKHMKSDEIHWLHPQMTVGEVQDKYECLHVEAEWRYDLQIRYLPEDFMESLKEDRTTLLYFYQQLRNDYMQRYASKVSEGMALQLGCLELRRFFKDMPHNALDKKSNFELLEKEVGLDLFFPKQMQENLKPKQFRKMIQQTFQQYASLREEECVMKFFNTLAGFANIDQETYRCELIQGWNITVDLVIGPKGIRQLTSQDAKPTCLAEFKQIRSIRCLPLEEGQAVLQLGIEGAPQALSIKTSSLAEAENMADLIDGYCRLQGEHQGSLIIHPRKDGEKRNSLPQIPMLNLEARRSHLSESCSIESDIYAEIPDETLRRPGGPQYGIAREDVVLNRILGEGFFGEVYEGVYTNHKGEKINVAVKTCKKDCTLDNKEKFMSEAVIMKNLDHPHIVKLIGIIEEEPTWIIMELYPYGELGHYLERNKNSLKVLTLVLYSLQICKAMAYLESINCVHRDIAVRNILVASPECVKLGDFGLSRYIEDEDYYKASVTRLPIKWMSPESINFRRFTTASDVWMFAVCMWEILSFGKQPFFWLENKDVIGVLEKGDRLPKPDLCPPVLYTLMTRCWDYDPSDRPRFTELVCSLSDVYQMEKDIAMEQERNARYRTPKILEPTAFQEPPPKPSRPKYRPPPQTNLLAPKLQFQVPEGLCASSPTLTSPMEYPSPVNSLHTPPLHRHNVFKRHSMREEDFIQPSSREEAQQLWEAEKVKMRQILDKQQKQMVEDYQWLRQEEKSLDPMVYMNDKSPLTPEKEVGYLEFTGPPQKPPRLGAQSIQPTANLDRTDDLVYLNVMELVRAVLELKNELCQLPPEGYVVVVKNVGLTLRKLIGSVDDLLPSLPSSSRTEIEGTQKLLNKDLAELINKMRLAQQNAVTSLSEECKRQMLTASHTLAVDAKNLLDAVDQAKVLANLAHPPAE
How it was run: (§1)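 KINOMEscan in vitro ATP-site competition binding, screened across a 468-kinase and mutant panel at a single concentration of 1 μM. Read-out is a binding or inhibition score […].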

[9] = biological target: Wee1-like protein kinase (Homo sapiens) (UniProt P30291); assay: Inhibition of human WEE1 (M291 to K575 residues) expressed in bacterial expression system at 1 uM by KINOMEScan assay; how it was run: as §1
Chain of Wee1-like protein kinase (Homo sapiens) (P30291 whole entry, looked up, the tested form may be a part): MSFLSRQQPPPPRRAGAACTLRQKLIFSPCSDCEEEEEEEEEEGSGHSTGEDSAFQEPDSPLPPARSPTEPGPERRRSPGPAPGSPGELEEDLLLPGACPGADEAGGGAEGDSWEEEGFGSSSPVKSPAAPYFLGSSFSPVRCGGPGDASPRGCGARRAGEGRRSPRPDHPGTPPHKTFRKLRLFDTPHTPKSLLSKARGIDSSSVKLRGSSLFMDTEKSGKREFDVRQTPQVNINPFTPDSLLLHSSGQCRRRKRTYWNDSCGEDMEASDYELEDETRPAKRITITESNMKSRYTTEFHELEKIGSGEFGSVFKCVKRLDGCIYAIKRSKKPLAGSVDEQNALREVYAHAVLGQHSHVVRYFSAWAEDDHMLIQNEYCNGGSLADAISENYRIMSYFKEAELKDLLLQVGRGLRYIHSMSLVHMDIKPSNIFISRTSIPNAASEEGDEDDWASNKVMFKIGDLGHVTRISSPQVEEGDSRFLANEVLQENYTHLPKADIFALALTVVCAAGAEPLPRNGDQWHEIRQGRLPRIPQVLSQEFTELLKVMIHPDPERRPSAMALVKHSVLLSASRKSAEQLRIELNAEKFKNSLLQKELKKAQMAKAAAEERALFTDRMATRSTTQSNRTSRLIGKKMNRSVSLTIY

[10] = biological target: T3, Mitogen-activated protein kinase kinase kinase 2 (Homo sapiens) (UniProt Q9Y2U5); assay: Inhibition of human MAP3K2 (S315 to H619 residues) expressed in mammalian expression system at 1 uM by KINOMEScan assay; how it was run: as §1
T3 sequence (whole entry): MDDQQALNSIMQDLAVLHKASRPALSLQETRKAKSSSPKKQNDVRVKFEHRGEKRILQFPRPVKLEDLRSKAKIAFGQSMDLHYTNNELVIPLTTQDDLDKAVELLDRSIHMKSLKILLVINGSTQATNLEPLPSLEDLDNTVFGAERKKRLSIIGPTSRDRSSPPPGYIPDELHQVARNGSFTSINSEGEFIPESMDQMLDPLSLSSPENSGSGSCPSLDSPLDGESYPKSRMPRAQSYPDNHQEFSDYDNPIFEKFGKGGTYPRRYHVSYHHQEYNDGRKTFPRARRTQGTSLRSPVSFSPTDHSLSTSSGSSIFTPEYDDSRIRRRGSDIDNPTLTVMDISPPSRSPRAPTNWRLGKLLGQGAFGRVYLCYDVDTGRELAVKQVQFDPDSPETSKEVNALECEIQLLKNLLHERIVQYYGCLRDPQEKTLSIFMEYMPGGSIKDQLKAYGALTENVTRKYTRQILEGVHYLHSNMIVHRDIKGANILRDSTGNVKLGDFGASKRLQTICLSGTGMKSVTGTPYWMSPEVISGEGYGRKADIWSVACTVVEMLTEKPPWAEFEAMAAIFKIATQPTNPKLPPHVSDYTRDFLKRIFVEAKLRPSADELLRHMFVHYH

[11] = biological target: T4, Mitogen-activated protein kinase kinase kinase 3 (Homo sapiens) (UniProt Q99759); assay: Inhibition of human MAP3K3 (E320 to Y626 residues) expressed in mammalian expression system at 1 uM by KINOMEScan assay; how it was run: as §1
T4 sequence (whole entry): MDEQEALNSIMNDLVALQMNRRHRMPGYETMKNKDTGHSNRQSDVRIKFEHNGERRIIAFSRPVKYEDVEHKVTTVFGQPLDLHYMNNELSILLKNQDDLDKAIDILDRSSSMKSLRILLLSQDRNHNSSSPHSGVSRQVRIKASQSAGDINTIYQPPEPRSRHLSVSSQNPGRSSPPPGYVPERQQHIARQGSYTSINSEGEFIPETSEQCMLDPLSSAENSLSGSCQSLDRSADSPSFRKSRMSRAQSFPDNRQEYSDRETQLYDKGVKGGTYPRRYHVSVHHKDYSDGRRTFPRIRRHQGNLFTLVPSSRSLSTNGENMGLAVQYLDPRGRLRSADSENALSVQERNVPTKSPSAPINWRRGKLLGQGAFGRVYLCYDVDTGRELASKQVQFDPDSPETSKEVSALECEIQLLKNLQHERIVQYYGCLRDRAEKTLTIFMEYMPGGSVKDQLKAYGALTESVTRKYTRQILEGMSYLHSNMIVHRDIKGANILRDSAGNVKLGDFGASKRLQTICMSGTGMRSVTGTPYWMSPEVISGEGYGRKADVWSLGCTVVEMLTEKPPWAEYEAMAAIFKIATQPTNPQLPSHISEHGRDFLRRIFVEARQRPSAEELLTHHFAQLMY

[12] = biological target: Wee1-like protein kinase 2 (Homo sapiens) (UniProt P0C1S8); assay: Inhibition of human WEE2 (M204 to K492 residues) expressed in bacterial expression system at 1 uM by KINOMEScan assay; how it was run: as §1
Chain of Wee1-like protein kinase 2 (Homo sapiens) (P0C1S8 whole entry, looked up, the tested form may be a part): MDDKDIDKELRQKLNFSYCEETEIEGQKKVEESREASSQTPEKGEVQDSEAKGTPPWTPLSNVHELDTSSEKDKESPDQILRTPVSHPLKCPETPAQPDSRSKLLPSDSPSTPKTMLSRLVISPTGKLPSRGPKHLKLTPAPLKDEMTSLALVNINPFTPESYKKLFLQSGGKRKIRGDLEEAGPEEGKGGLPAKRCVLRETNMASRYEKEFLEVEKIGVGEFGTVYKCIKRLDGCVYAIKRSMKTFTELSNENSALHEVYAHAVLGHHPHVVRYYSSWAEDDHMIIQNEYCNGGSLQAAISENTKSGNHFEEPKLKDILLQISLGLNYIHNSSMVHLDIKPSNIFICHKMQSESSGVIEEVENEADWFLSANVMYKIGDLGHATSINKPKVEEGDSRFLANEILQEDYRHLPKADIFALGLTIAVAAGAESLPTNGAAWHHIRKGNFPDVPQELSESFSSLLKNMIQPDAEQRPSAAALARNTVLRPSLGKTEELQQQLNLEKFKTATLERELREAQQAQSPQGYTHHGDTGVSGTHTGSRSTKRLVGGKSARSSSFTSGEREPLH

[13] = biological target: T2, Mitogen-activated protein kinase kinase kinase 7 (Homo sapiens); assay: Binding affinity to full length recombinant human GST-tagged TAK1 expressed in baculovirus expression system assessed as labeling of Cys-174 residue after 1 hr by mass spectrometric analysis

SMILES | t1/2 [1] [min] | IC50 [2] [nM] | IC50 [3] [nM] | also measured
C=CC(=O)Nc1ccccc1Nc1nc(Nc2ccc(N3CCN(C)CC3)cc2)ncc1Cl | 10.8 | 1090 | 142 | IC50 [4]: 125 nM; Ki [4]: 160 nM; Kinact [5]: 1.1 ×10⁻³ /s
C=CC(=O)Nc1ccc(Oc2nc(Nc3ccc(N4CCN(C)CC4)cc3)nc3[nH]ccc23)cc1 |  |  |  | IC50 [6]: 34 nM
C=CC(=O)Oc1ccccc1Nc1nc(Nc2cccc(N3CCN(C(C)=O)CC3)c2)ncc1Cl | < 1 | 225 | 9.5 | 
C=CC(=O)Nc1ccccc1Oc1nc(Nc2ccc(N3CCN(C)CC3)cc2)ncc1C | 8.8 | 9230 | 1630 | 
C=CC(=O)Nc1ccccc1Oc1ccnc(Nc2ccc(N3CCN(C)CC3)cc2)n1 |  |  | 4470 | 
CN1CCN(c2ccc(Nc3ncc(Cl)c(Oc4ccccc4NC(=O)CCl)n3)cc2)CC1 | 3 | > 10000 | 2500 | IC50 [6]: 25 nM
C=CC(=O)Nc1ccccc1Oc1nc(Nc2ccc(N3CCN(C)CC3)cc2)ncc1OC | 15.3 | 1670 | 1300 | 
CCC(=O)Nc1ccccc1Oc1nc(Nc2ccc(N3CCN(C)CC3)cc2)ncc1Cl |  |  | > 10000 | IC50 [6]: > 10000 nM
COc1cc(O)c2c(c1)/C=C/C[C@H](O)[C@H](O)C(=O)/C=C\C[C@H](C)OC2=O |  | 738 | 2.9 | inhibition [7]: Active
C=CC(=O)Nc1ccccc1Oc1nc(Nc2cnn(CCOC)c2)ncc1Cl | 6.9 | 90.3 | 8.5 | IC50 [4]: 7.6 nM
C=CC(=O)Oc1ccccc1Nc1nc(Nc2ccc(N3CCN(C)CC3)cc2OC)ncc1Cl |  |  |  | IC50 [6]: 342 nM
C=CC(=O)Nc1ccccc1Sc1nc(Nc2ccc(N3CCN(C)CC3)cc2)ncc1Cl |  |  | 2480 | 
CCC(=O)Nc1ccccc1Nc1nc(Nc2ccc(N3CCN(C)CC3)cc2)ncc1Cl |  |  |  | inhibition [8]: Active; inhibition [9]: Active; inhibition [10]: Active; inhibition [11]: Active; inhibition [12]: Active
C=CC(=O)Nc1ccccc1Oc1nc(Nc2cnn(C(F)F)c2)ncc1Cl | 4.2 | 242 | 26 | 
C=CC(=O)Oc1ccccc1Nc1nc(Nc2ccc(N3CCOCC3)cc2)ncc1Cl | 3.8 | 361 | 8.9 | 
C=CC(=O)Nc1ccccc1-n1ccc2cnc(Nc3ccc(N4CCN(C)CC4)cc3)nc21 | 10.5 | > 10000 | 6810 | 
C=CC(=O)Oc1ccccc1Nc1nc(Nc2ccc(N3CCN(C)CC3)cc2)ncc1Cl | 5.7 | 277 | 16 | 

Continued, in another order:

t1/2 [1] [min] | IC50 [2] [nM] | IC50 [3] [nM] | SMILES | also measured
12.8 | 5600 | 763 | C=CC(=O)Nc1ccccc1Oc1nc(Nc2ccc(N3CCN(C)CC3)cc2)ncc1C1CC1 | 
 |  | 4810 | C=CC(=O)Nc1cc(NC(C)=O)ccc1Oc1nc(Nc2ccc(N3CCN(C)CC3)cc2)ncc1Cl | IC50 [6]: 1640 nM
 |  | > 10000 | C=CC(=O)Nc1ccccc1Oc1nc(Nc2ccc(N3CCN(C)CC3)cc2)nc(N)c1Cl | 
4 | 4620 | 8.2 | C=CC(=O)Nc1ccccc1Oc1nc(Nc2cnn(C3CCOCC3)c2)ncc1Cl | 
23 | 736 | 11 | C=CC(=O)Oc1ccccc1Nc1nc(Nc2cccc(N3CCOCC3)c2)ncc1Cl | 
8.1 | 3140 | 9.8 | C=CC(=O)Nc1ccccc1Oc1nc(Nc2cnn(C)c2)ncc1Cl | 
6.1 | 7000 | 78 | C=CC(=O)Nc1ccccc1Oc1nc(Nc2ccc(N3CCN(C)CC3)cc2)ncc1Cl | IC50 [4]: 360 nM; Activity [13]: Active
